Four molecules from ChEMBL document CHEMBL1142648, “Enhancement in antimicrobial activity of 2-(phenyl)-3-(2-butyl-4-chloro-1H-imidazolyl)-5-butylate isoxazolidine” (2005) can be followed below.

In brackets after ≈: the same amount, converted by molar mass.

Common to all, as to assay type: functional
The subject of assay [1] is Aspergillus niger. Put plainly: Minimum inhibitory concentration against Aspergillus niger. An outline of the steps: (§1)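 Fungal MIC by tube dilution in potato dextrose broth, 5 mL final volume. Compounds were taken up in DMSO, diluted 1:9 with water, then serially diluted in medium. Spore suspension was added at a final 2 × 10^3 CFU/mL and incubated at 28 °C for 48 h. Absorbance was read at 640 nm. MIC is the lowest no-growth concentration, checked by subculturing 10 µL onto potato dextrose agar and examining under a microscope.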

Assay [2] concerns Fusarium verticillioides. Put plainly: Minimum inhibitory concentration against Fusarium moniliforme. The gist of the method: as §1
Assay [3] has as its system Cephalosporium. Put plainly: Minimum inhibitory concentration against Cephalosporium acremonium. The gist of the method:
as §1

Assay [4] has as its system Staphylococcus aureus. Put plainly: Minimum inhibitory concentration against Staphylococcus aureus. The gist of the method: (§2)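 Broth tube dilution in brain heart infusion broth, 5 mL final volume. Compounds were dissolved in DMSO, diluted 1:9 with water, then serially diluted in medium. Cells were added at a final 2 × 10^3 CFU/mL and incubated at 37 °C for 24 h. Turbidity was read at 640 nm. MIC is the lowest concentration with no growth, confirmed by spreading 10 µL of clear tubes on BHI agar.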

Assay [5] relates to Escherichia coli. Put plainly: Minimum inhibitory concentration against Escherichia coli. An outline of the steps: as §2
In assay [6] the test system is Bacillus subtilis. Put plainly: Minimum inhibitory concentration against Bacillus subtilis. An outline of the steps:
as §2

Where [7] appears, read: Staphylococcus aureus, read-out: MIC.
The mark [8] stands for this setting: Escherichia coli, read-out: MIC.
Where [9] appears, read: Bacillus subtilis, read-out: MIC.

Take NYSTATIN: the MIC in assay [1] stood at 12 µg/mL; in assay [2], 14 µg/mL; in assay [3] (Hapsidospora chrysogena), 11 µg/mL.

In the case of `CCCCOC(=O)[C@H]1C[C@@H](c2[nH]c(CCCC)nc2Cl)N(c2ccccc2)O1` (stereo in doubt; B), the MIC in assay [4] is 8 µg/mL (≈ 19.7 µM); in assay [5] it was 11 µg/mL (≈ 27.1 µM); in assay [1], 36 µg/mL (≈ 88.7 µM); in assay [6] it was 7 µg/mL (≈ 17.2 µM); in assay [2], 28 µg/mL (≈ 69 µM); in assay [3], 33 µg/mL (≈ 81.3 µM).

For the molecule `CN[C@@H]1[C@H](O[C@H]2[C@H](O[C@H]3[C@H](O)[C@@H](O)[C@H](N=C(N)N)[C@@H](O)[C@@H]3N=C(N)N)O[C@@H](C)[C@]2(O)C=O)O[C@@H](CO)[C@H](O)[C@H]1O` [STREPTOMYCIN], the minimal inhibitory concentration (MIC) in assay [4] (setting [7]) stood at 3 µg/mL (≈ 5.16 µM); in assay [5] (setting [8]), 6 µg/mL (≈ 10.3 µM); in assay [6] (setting [9]), 3 µg/mL (≈ 5.16 µM).

Take `CCCCOC(=O)[C@H]1C[C@@H](c2[nH]c(CCCC)nc2Cl)N(c2ccccc2)O1` (stereo in doubt; A): the MIC amounted to 7 µg/mL (≈ 17.2 µM) in assay [4] (setting [7]); 10 µg/mL (≈ 24.6 µM) in assay [5] (setting [8]); 14 µg/mL (≈ 34.5 µM) in assay [1]; 7 µg/mL (≈ 17.2 µM) in assay [6] (setting [9]); 13 µg/mL (≈ 32 µM) in assay [2]; 11 µg/mL (≈ 27.1 µM) in assay [3].
